Laboratory results from ChEMBL document CHEMBL2346519, “Substituted indolin-2-ones as p90 ribosomal S6 protein kinase 2 (RSK2) inhibitors: Molecular docking simulation and structure-activity relationship analysis” (Bioorg Med Chem, 2013).

Experiments:
[1] = biological target: T1, Ribosomal protein S6 kinase alpha-3 (Homo sapiens, UniProt P51812); assay: Inhibition of RSK2 (unknown origin) using AKRRRLSSLRA as substrate after 60 mins by fluorescence assay
PC-3 [2] = assay: Cytotoxicity against human PC3 cells assessed as growth inhibition at 100 uM after 48 hrs by MTT assay relative to control; assay type: functional; details: PC-3, 48 h, read-out: GI
Summary of the method: (§1)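 Single-concentration screen at 100 µM by 48 h MTT. MCF-7 cells were grown in DMEM plus 10% FBS and PC 3 cells in F-12K, 5 × 10^3 cells per well. After 4 h with MTT at 37 °C, formazan was dissolved in DMSO and absorbance read at 570 nm. Percent inhibition is reported.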

[3] = biological target: T1, Ribosomal protein S6 kinase alpha-3; assay: Inhibition of RSK2 (unknown origin) using AKRRRLSSLRA as substrate at 10 uM after 60 mins by fluorescence assay relative to control
MCF7 [4] = assay: Cytotoxicity against human MCF7 cells assessed as growth inhibition at 100 uM after 48 hrs by MTT assay relative to control; assay type: functional; details: MCF7, 48 h, read-out: GI; summary of the method: as §1
PC-3 [5] = assay: Cytotoxicity against human PC3 cells assessed as growth inhibition after 48 hrs by MTT assay; assay type: functional, cell-based; details: PC-3, 48 h
Summary of the method: (§2)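 MCF-7 cells grown in DMEM plus 10% FBS and PC 3 cells in F-12K, both seeded at 5 × 10^3 per well. Cells were exposed to compounds at various concentrations for 48 h. MTT was then added for 4 h at 37 °C in 5% CO2, formazan was dissolved in DMSO, and absorbance was read at 570 nm. IC50 was taken from inhibition curves of three independent experiments and measured only where inhibition at 100 µM exceeded 50%.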

MCF7 [6] = assay: Cytotoxicity against human MCF7 cells assessed as growth inhibition after 48 hrs by MTT assay; assay type: functional, cell-based; details: MCF7, 48 h; summary of the method: as §2
[7] = biological target: T1, Ribosomal protein S6 kinase alpha-3; assay: Inhibition of RSK2 (unknown origin)

T1 sequence (P51812 whole entry): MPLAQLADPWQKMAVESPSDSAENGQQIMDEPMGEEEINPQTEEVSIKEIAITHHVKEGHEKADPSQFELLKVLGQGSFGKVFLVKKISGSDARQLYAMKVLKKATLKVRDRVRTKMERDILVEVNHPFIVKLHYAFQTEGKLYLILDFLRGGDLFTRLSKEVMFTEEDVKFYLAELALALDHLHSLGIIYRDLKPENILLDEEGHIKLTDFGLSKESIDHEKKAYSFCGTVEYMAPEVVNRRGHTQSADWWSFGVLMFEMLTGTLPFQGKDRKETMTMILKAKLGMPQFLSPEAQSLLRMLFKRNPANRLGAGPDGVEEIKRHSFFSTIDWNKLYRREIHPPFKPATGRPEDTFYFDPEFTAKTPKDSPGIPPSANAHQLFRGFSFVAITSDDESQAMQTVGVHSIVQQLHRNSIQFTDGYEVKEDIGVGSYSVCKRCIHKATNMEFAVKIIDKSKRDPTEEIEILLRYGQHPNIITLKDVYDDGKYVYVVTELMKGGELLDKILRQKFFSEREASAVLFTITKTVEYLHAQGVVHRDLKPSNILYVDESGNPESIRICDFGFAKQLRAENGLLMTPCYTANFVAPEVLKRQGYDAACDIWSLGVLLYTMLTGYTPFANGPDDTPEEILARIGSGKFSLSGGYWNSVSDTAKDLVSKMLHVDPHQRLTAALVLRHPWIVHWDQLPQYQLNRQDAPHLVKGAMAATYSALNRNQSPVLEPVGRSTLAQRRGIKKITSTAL

Row | inhibition [3] | SMILES | also measured
1 | 11.5% | O=C1Nc2ccc(Br)cc2/C1=N/NC(=O)c1ccco1 | –
2 | < 10% | O=C1Nc2ccc(Br)cc2/C1=C/c1c[nH]nc1-c1ccc(F)cc1 | –
3 | 79.5% | O=C1Nc2ccccc2/C1=C/c1c[nH]nc1-c1ccccc1 | IC50 (MCF7 [6]): 8.55 µM; IC50 [1]: 2.72 µM; IC50 (PC-3 [5]): 6.19 µM
4 | 39.6% | Cc1c(Cl)ccc2c1NC(=O)/C2=C1\SC(=S)NC1=O | –
5 | 26.3% | O=C1Nc2ccc(F)cc2/C1=C/c1ccc(-c2cccc(Br)c2)o1 | –
6 | 18.4% | N=C1NC(=O)/C(=C2/C(=O)Nc3cc(Cl)ccc32)S1 | –
7 | < 10% | O=C1Nc2ccc(Br)cc2/C1=N/NC(=O)c1ccc2c(c1)OCO2 | –
8 | < 10% | O=C1Nc2ccc(F)cc2/C1=C/c1c[nH]nc1-c1ccc(F)cc1 | –
9 | < 10% | O=C1Nc2ccccc2/C1=N/N=C1\CCCc2c1[nH]c1ccc(Cl)cc21 | –
10 | 87.3% | O=C1Nc2ccc(Br)cc2/C1=C\c1ccco1 | IC50 (MCF7 [6]): 9.84 µM; IC50 [1]: 1.51 µM; IC50 (PC-3 [5]): 16.9 µM
11 | 22.3% | O=C1Nc2ccc(Br)cc2/C1=C/c1ccc(-c2ccccc2Cl)o1 | –
12 | 84.8% | O=C1Nc2ccc(Cl)cc2/C1=C\c1ccco1 | IC50 (MCF7 [6]): 14.7 µM; IC50 [1]: 2.02 µM; IC50 (PC-3 [5]): 23.9 µM
13 | 33.2% | O=C1Nc2ccc(Cl)cc2/C1=C/c1c[nH]nc1-c1ccccc1 | –
14 | < 10% | O=C1Nc2ccc(Cl)cc2/C1=C/c1ccc(-c2cccc(Br)c2)o1 | –
15 | < 10% | O=C1Nc2ccc(Cl)cc2/C1=C1/S/C(=N\c2ccccc2)N(c2ccccc2)C1=O | –
16 | < 10% | O=C1Nc2ccccc2/C1=C/c1ccc(-c2c(Cl)cc(C(F)(F)F)cc2Cl)o1 | –
17 | 78.4% | O=C1Nc2ccc(F)cc2/C1=C/c1c[nH]nc1-c1ccccc1 | IC50 [1]: 8.59 µM; inhibition of growth at 100 µM (PC-3 [2]): < 10%; inhibition of growth at 100 µM (MCF7 [4]): < 10%
18 | 41.1% | CC(=O)NN1C(=O)/C(=C2/C(=O)Nc3ccc(C)cc32)SC1=S | –
19 | 30.1% | Cc1ccc(N/N=C2/C(=O)Nc3ccc(F)cc32)cc1 | –
20 | 16.5% | O=C1Nc2ccccc2/C1=C/c1ccc(CN2C(=O)c3ccccc3C2=O)o1 | –

Second part, the compound before the results:

Row | SMILES | inhibition [3] | also measured
21 | CCc1cccc2c1NC(=O)/C2=C1\SC(=S)NC1=O | 50.1% | IC50 [1]: 17 µM; inhibition of growth at 100 µM (PC-3 [2]): 40.9%; inhibition of growth at 100 µM (MCF7 [4]): 16%
22 | Cn1cc(C2=C(c3cn(CCCSC(=N)N)c4ccccc34)C(=O)NC2=O)c2ccccc21 [BISINDOLYLMALEIMIDE IX] | – | IC50 (PC-3 [5]): 1.74 µM
23 | O=C1Nc2ccc([N+](=O)[O-])cc2/C1=C\c1ccco1 | 29.8% | –
24 | Nc1ccc2c(c1)/C(=C\c1ccco1)C(=O)N2 | 100% | IC50 (MCF7 [6]): 15.5 µM; IC50 [1]: 2.49 µM; inhibition of growth at 100 µM (PC-3 [2]): < 10%
25 | O=C1Nc2ccc(Cl)cc2/C1=C/c1c[nH]nc1-c1ccc(F)cc1 | 44.5% | –
26 | O=C1Nc2ccc(Cl)cc2/C1=C/c1c[nH]nc1-c1ccc(Cl)cc1 | < 10% | –
27 | O=C1Nc2ccccc2/C1=C/c1c[nH]nc1-c1ccc(F)cc1 | 38.6% | –
28 | CCc1ccc2c(c1)/C(=N\NC(=O)CSc1ccc(Cl)cc1)C(=O)N2 | < 10% | –
29 | O=C1Nc2ccc(F)cc2/C1=C/c1ccc(-c2ccccc2Cl)o1 | 17.1% | –
30 | O=C1Nc2ccc(Cl)cc2/C1=C/c1ccc(-c2ccccc2Cl)o1 | 32.1% | –
31 | NC(=O)c1ccc(/N=C2/C(=O)Nc3ccccc32)cc1 | < 10% | –
32 | COc1ccc(-n2c(/C=C3\C(=O)Nc4ccccc43)nc3ccc(I)cc3c2=O)cc1 | 13.4% | –
33 | Cc1cccc2c1NC(=O)/C2=C1\SC(=S)NC1=O | 92.4% | IC50 [1]: 1.68 µM; inhibition of growth at 100 µM (PC-3 [2]): < 10%; inhibition of growth at 100 µM (MCF7 [4]): 41.5%
34 | O=C1Nc2ccccc2/C1=C/c1ccco1 | 69.6% | IC50 (MCF7 [6]): 30.1 µM; IC50 [1]: 3.47 µM; inhibition of growth at 100 µM (PC-3 [2]): < 10%; IC50 [7]: 7.76 µM
35 | O=C1Nc2ccccc2/C1=C/c1ccc(-c2ccccc2Cl)o1 | 16.8% | –
36 | O=C1Nc2ccccc2/C1=C/c1ccc(-c2cccc(Br)c2)o1 | 21.9% | –
37 | CCn1c(/C=C2\C(=O)Nc3ccccc32)nc2ccccc2c1=O | < 10% | –
38 | COc1ccc2c(c1)/C(=C\c1ccco1)C(=O)N2 | 25.6% | –
39 | O=C1Nc2ccc(Br)cc2/C1=C/c1c[nH]nc1-c1ccccc1 | 33.6% | –
40 | O=C1Nc2ccc(Br)cc2/C1=C/c1ccc(-c2cccc(Br)c2)o1 | < 10% | –
